Laboratory results published in ChEMBL document CHEMBL1137092, “Synthesis and evaluation of two 18F-labeled 6-iodo-2-(4'-N,N-dimethylamino)phenylimidazo[1,2-a]pyridine derivatives as prospective radioligands for beta-amyloid in Alzheimer's disease” (J Med Chem, 2004).
Where “and” joins values, the source holds several entries; their conditions need not be identical. Identical values can stand only once.

What was measured:
[1] = Compound (i.v.) was evaluated for uptake rate constants in brainstem of rhesus monkeys (Radiolabeled compound); type: ADME, tissue-based, Brain; settings: cercopithecidae, iv
Method in brief: (§1)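 Rhesus monkey with urinary catheter; ECG, temperature, heart and respiration rates monitored. A 32 min 68Ge transmission scan was taken for attenuation correction. 18F ligand (2.9 mCi) given iv. Dynamic 3D head PET ran 120 min (33 frames, 30 s–5 min). Regional uptake and elimination rate constants were fitted from time-activity curves.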

[2] = tested on: Mus musculus; assay: Compound was evaluated for elimination rate constants in vivo in whole blood of normal mice (Radiolabeled compound); type: ADME, organism-based
Method in brief: (§2)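 Normal mice given 18F ligand iv during PET. Serial blood samples (10–35 μL) were taken and analysed by reverse-phase HPLC for parent, lipophilic and polar radioactive components. Parent, lipophilic and total curves were fitted to single-exponential decay; the polar metabolite curve was fitted double-exponentially to give rate constants.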

[3] = Compound (i.v.) was evaluated for uptake rate constants in jaw bone of rhesus monkey (Radiolabeled compound); type: ADME, tissue-based, Bone element; settings: cercopithecidae, iv; method in brief: as §1
[4] = Compound was evaluated for distribution coefficient (logD) measured at pH7.4; type: physicochemical; settings: octanol/water, pH 7.4
Method in brief: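 Shake-flask partition: ligand (3–5 mg) in 0.1 M sodium phosphate pH 7.4 (6.0 mL) with n-octanol (1.0 mL). Vortexed 1 min, shaken 1 min, filtered, left 10 min at RT, centrifuged 5000g for 10 min. Value is the ratio of organic-phase to aqueous-phase concentration.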

[5] = species: Mus musculus; assay: Compound was evaluated for washout rate in mice (Radiolabeled compound); type: ADME, organism-based; settings: in vivo
Method in brief: (§3)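 Male ICR mice (2–3 months, 20–30 g) under 1% isoflurane, body temperature held at 36–37 °C. No-carrier-added 18F ligand (400–450 μCi) in 0.9% saline with 0.1% Tween given via tail-vein catheter. Dynamic small-animal PET for 1–2 h. Brain and skull time-activity curves were averaged over four mice and fitted to a double-exponential model; bone uptake was fitted linearly or exponentially.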

[6] = Compound (i.v.) was evaluated for elimination rate constants in striatum of rhesus monkey (Radiolabeled compound); type: ADME, tissue-based; settings: cercopithecidae, iv; method in brief: as §1
[7] = Compound (i.v.) was evaluated for uptake rate constants in frontal cortex of rhesus monkey (Radiolabeled compound); type: ADME, tissue-based; settings: cercopithecidae, iv; method in brief: as §1
[8] = Compound (i.v.) was evaluated for elimination rate constants in brainstem of rhesus monkeys (Radiolabeled compound); type: ADME, tissue-based, Brain; settings: cercopithecidae, iv, read-out: Activity (converted); method in brief: as §1
[9] = species: Mus musculus; assay: Residual activity in mice at 120 minutes, expressed as [(ID%-kg)/g] (Radiolabeled compound); type: ADME, organism-based; settings: in vivo, 2 h; method in brief: as §3
[10] = species: Mus musculus; assay: Compound was evaluated for rate of bone uptake in mice (Radiolabeled compound); type: ADME, organism-based, Bone element; settings: in vivo; method in brief: as §3
[11] = Compound (i.v.) was evaluated for elimination rate constants in cerebellum of rhesus monkeys (Radiolabeled compound); type: ADME, tissue-based; settings: cercopithecidae, iv; method in brief: as §1
[12] = Compound (i.v.) was evaluated for uptake rate constants in cerebellum of rhesus monkeys (Radiolabeled compound); type: ADME, tissue-based; settings: cercopithecidae, iv; method in brief: as §1
[13] = tested on: Mus musculus; assay: Compound was evaluated for uptake rate constants in vivo in whole blood of normal mice; NA = not active (Radiolabeled compound); type: ADME, organism-based; method in brief: as §2
[14] = Compound (i.v.) was evaluated for elimination rate constants in frontal cortex of rhesus monkey (Radiolabeled compound); type: ADME, tissue-based; settings: cercopithecidae, iv, read-out: Activity (converted); method in brief: as §1
[15] = tested on: Mus musculus; assay: Compound was evaluated for uptake rate constants in vivo in whole blood of normal mice (Radiolabeled compound); type: ADME, organism-based; method in brief: as §2
[16] = tested on: Mus musculus; assay: Compound (i.v.) was tested for maximum activity in mice (Radiolabeled compound); type: ADME, organism-based; settings: in vivo, iv; method in brief: as §3
[17] = Compound (i.v.) was evaluated for uptake rate constants in striatum of rhesus monkeys (Radiolabeled compound); type: ADME, tissue-based; settings: cercopithecidae, iv; method in brief: as §1
[18] = tested on: Mus musculus; assay: Maximum activity (i.v.) after in mice, expressed as [(ID%-kg)/g] (Radiolabeled compound); type: ADME, organism-based; settings: in vivo, iv; method in brief: as §3
[19] = Compound (i.v.) was evaluated for elimination rate constants in jaw bone of rhesus monkeys; NA = not active (Radiolabeled compound); type: ADME, tissue-based, Bone element; settings: cercopithecidae, iv; method in brief: as §1
[20] = species: Mus musculus; assay: Compound was evaluated for washout rate in mice after radiolabeled ligand injected; type: ADME, organism-based; settings: in vivo; method in brief: as §3
[21] = species: Mus musculus; assay: Time at maximum activity in mice (Radiolabeled compound); type: ADME, organism-based; settings: in vivo; method in brief: as §3
[22] = tested on: Mus musculus; assay: Compound was evaluated for rate of bone uptake after administration of radiolabeled in mice (Radiolabeled compound); type: ADME, organism-based, Bone element; settings: in vivo; method in brief: as §3
[23] = species: Mus musculus; assay: Maximum activity in mice, expressed as [(ID%-kg)/g] (Radiolabeled compound); type: ADME, organism-based; settings: in vivo; method in brief: as §3
[24] = species: Mus musculus; assay: Compound was evaluated for rate of bone uptake in mice; NA - not active (Radiolabeled compound); type: ADME, organism-based, Bone element; settings: in vivo

CN(CCF)c1ccc(-c2cn3cc(I)ccc3n2)cc1
Activity [1]: 1 min⁻¹ | Activity [2]: 1.14 min⁻¹ and 0.722 min⁻¹ and 0.801 min⁻¹ | Activity [3]: 0.373 min⁻¹ | logD [4]: 4.41 | Activity [5]: 0.334 min⁻¹ | Activity [6]: 0.0859 min⁻¹ | Activity [7]: 0.859 min⁻¹ | k el [8]: 0.000813 s⁻¹ | Activity [9]: 0.111 | Activity [10]: 0.0016 min⁻¹ | Activity [11]: 0.0854 min⁻¹ | Activity [12]: 1.09 min⁻¹ | Activity [13]: Not Active | k el [14]: 0.00101 s⁻¹ | Activity [15]: 0.576 min⁻¹ | Activity [16]: 0.5 min | Activity [17]: 0.972 min⁻¹ | Activity [18]: 0.161 | Activity [19]: Not Active

CN(CCCF)c1ccc(-c2cn3cc(I)ccc3n2)cc1
Activity [20]: 0.127 min⁻¹ | logD [4]: 4.6 | Activity [9]: 0.0479 | Activity [21]: 1.83 min | Activity [18]: 0.157 | Activity [22]: 0.00728 min⁻¹

CN(C)c1ccc(-c2cn3cc([125I])ccc3n2)cc1
logD [4]: 3.58 | Activity [5]: 0.122 min⁻¹ | Activity [9]: 0.0108 | Activity [23]: 0.216 | Activity [21]: 2 min | Activity [24]: Not Active
